Measurements collected from several papers.
Each line is one published result; the experiments were not run side by side.
EGFR: Epidermal growth factor receptor (EGFR, Homo sapiens, UniProt P00533)
MTOR: Serine/threonine-protein kinase mTOR (MTOR, Homo sapiens, UniProt P42345)
DRD2: D(2) dopamine receptor (DRD2, Homo sapiens, UniProt P14416)

CC(C)C[C@H](NC(=O)[C@H](Cc1ccccc1)NC(=O)[C@H](Cc1ccc(O)cc1)NC(=O)CNC(=O)[C@H](CCCCN)NC(=O)[C@H](CO)NC(=O)[C@H](CCC(N)=O)NC(=O)CNC(=O)[C@@H](NC(=O)[C@H](CO)NC(=O)[C@@H]1CCCN1C(=O)[C@H](CO)NC(=O)[C@H](CCC(N)=O)NC(=O)[C@H](Cc1ccc(O)cc1)NC(=O)[C@H](CCC(=O)O)NC(=O)[C@H](C)NC(=O)[C@H](CCCCN)NC(=O)[C@@H](N)Cc1ccccc1)C(C)C)C(=O)N[C@@H](Cc1ccccc1)C(=O)N[C@@H](CCCNC(=N)N)C(=O)N1CCC[C@H]1C(=O)N[C@@H](CCCNC(=N)N)C(=O)N[C@@H](CC(N)=O)C(N)=O  EC50 (Neuromedin-U receptor 2 (Mus musculus, UniProt Q8BZ39); inositol phosphate, agonist): 0.794 nM
CC(C)[C@@H]1NC(=O)CCNC(=O)CCNC(=O)[C@H](Cc2ccc(O)cc2)NC(=O)[C@H](Cc2ccc(O)cc2)NC(=O)[C@H](Cc2ccccc2)NC(=O)[C@@H](Cc2ccc(O)cc2)NC(=O)CSC[C@@H](C(=O)NCC(N)=O)NC(=O)CCNC(=O)[C@H](CCCNC(=N)N)NC(=O)[C@H](CCCNC(=N)N)NC(=O)[C@H](Cc2ccc(O)cc2)NC(=O)[C@H](C(C)C)NC(=O)[C@H](C(C)C)NC(=O)[C@H](CC(N)=O)NC1=O  Kd (EGFR; binding, SPR): 1690 nM
CC/C=C\C/C=C\C/C=C\CCCCCCCC(=O)O  Ki (Liver carboxylesterase (Sus scrofa, UniProt Q29550); enzyme activity, inhibitor, HPLC): 620 nM
O=c1c(O)c(-c2ccc(O)c(O)c2)oc2cc(O)ccc12  Kd (MTOR; cell-free assay, competition with immobilised ligand): 11000 nM
CSCC[C@H](NC(=O)[C@H](CC(C)C)NC(=O)[C@H](Cc1cnc[nH]1)NC(=O)CNC(=O)[C@@H](NC(=O)[C@H](C)NC(=O)[C@H](Cc1c[nH]c2ccccc12)NC(=O)[C@H](CCC(N)=O)NC(=O)[C@H](CC(N)=O)NC(=O)CNC(=O)[C@H](CC(C)C)NC(=O)[C@H](CCCN=C(N)N)NC(=O)[C@H](CCC(N)=O)NC(=O)[C@@H]1CCC(=O)N1)C(C)C)C(N)=O  EC50 (Bombesin receptor subtype-3 (Brs3, Rattus norvegicus, UniProt Q8K418); calcium signal, agonist, fluorescence): > 10000 nM
OC(c1ccc(F)cc1)C(F)(F)CCN1CCC(O)(c2ccc(Cl)cc2)CC1 (racemic)  Ki (DRD2; cell-free assay, radioligand): 1960 nM
CCCC[C@@H](NC(=O)[C@@H](N)Cc1c(C)cc(O)cc1C)C(=O)NCC(=O)N[C@@H](Cc1ccc(F)cc1)C(=O)N(C)CCC[C@@]1(c2ccc(F)cc2)OCc2cc(C#N)ccc21  Ki (DRD2; ligand displacement, radioligand): 2700 nM
Cl.Cl.N.N.N.N.N.N.N.N.[N-3].[Ru+4].[Ru+4]  IC50 (Calcium uniporter protein, mitochondrial (MCU, Homo sapiens, UniProt Q8NE86); transporter uptake, inhibitor): 8.6 nM
C=C1C[C@H]2C[C@@H](c3ccc(Br)cc3)OCC[C@@H](O)CC(=O)O[C@@H]([C@@H](C)O)C[C@@H]3C/C(=C\C(=O)OC)[C@H](OC(=O)CCCCCCC)[C@@](O)(O3)C(C)(C)/C=C/[C@@H](C1)O2  Ki (Protein kinase C delta type (PRKCD, Homo sapiens, UniProt Q05655); ligand displacement, radioligand): 2.2 nM
COCCCN1CCN(c2ccccc2OC)CC1  Ki (DRD2; ligand displacement, radioligand): 180 nM
Nc1ncc(-c2nc(N3CCOCC3)nc(N3CCOCC3)n2)c(C(F)F)n1  Kd (MTOR; binding, competition with immobilised ligand): 21.5 nM
Cc1cc(O)cc(C)c1C[C@H](N)C(=O)N[C@H](C)C(=O)NCC(=O)N[C@@H](Cc1ccc(Cl)cc1)C(=O)N(C)CCC[C@@]1(c2ccc(F)cc2)OCc2cc(C#N)ccc21  Ki (DRD2; ligand displacement, radioligand): 2200 nM
CC[C@H](C)[C@H](NC(=O)[C@@H](N)CCCNC(=N)N)C(=O)N[C@H](C(=O)N1CCC[C@H]1C(=O)N[C@@H](C)C(N)=O)C(C)C  Kd (Sequestosome-1 (SQSTM1, Homo sapiens, UniProt Q13501); binding, MST; pH 7): 800 nM
CC(C)[C@@H]1NC(=O)[C@H](CCCNC(=N)N)NC(=O)[C@H](Cc2ccc(O)cc2)NC(=O)[C@H](C(C)C)NC(=O)[C@H](C(C)C)NC(=O)[C@H](CCCNC(=N)N)NC(=O)[C@H](CC(=O)O)NC(=O)[C@H](CC(=O)O)NC(=O)CCNC(=O)[C@H](Cc2ccc(O)cc2)NC(=O)[C@H](Cc2ccc(O)cc2)NC(=O)[C@H](Cc2ccccc2)NC(=O)[C@@H](Cc2ccc(O)cc2)NC(=O)CSC[C@@H](C(=O)NCC(N)=O)NC(=O)CCNC1=O  Kd (EGFR; binding, SPR): 632 nM
